Laboratory results as given in ChEMBL document CHEMBL1131461 (J Med Chem, 1998).
Where a chain is given by its changes, count along the chain named. pEC50, pIC50: −log10 of the molar value.

Key:
[1] = target: T1, Muscarinic acetylcholine receptor M1 (Rattus norvegicus, UniProt P08482); test: Binding affinity for muscarinic acetylcholine receptor M1 using [3H]oxotremorine-M (Oxo-M) radioligand in rat hippocampus membranes; format: cell membranes, Membrane
T1 sequence (P08482 whole entry): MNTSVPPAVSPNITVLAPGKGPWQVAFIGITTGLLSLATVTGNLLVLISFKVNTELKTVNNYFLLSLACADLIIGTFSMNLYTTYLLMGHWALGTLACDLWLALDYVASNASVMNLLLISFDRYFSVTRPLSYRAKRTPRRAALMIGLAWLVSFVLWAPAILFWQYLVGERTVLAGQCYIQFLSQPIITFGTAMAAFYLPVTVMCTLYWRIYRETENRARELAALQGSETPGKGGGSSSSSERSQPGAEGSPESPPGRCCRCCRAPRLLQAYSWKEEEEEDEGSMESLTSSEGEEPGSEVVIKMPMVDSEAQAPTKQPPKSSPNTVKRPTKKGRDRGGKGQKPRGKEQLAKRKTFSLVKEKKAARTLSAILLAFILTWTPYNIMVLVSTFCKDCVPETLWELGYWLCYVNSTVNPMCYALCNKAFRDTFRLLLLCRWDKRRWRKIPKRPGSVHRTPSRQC

[2] = target: T1, Muscarinic acetylcholine receptor M1; test: Binding affinity for muscarinic acetylcholine receptor M1 using [3H]pirenzepine (Pz) radioligand in rat hippocampus membranes.; format: cell membranes
Mus musculus [3] = test: Compound at an intraperitoneal dose of 10 mg/Kg was tested for salivation in mice expressed as score; format: functional
Procedure, shortened: (§1)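 Male Cr1:CF1RBR mice, 20–30 g, in groups of five. Compound dissolved in distilled water, given ip at 10 mg/kg. Salivation and tremor scored 30 min after dosing on a 0–2 scale (0 = no effect, 1 = moderate, 2 = marked).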

[4] = target: T2, Muscarinic acetylcholine receptor M1 (Homo sapiens, UniProt P11229); test: Effective concentration required for stimulation of phosphoinositol (PI) hydrolysis in the A9 L cell line transfected with the Muscarinic acetylcholine receptor M1.; format: functional, cell-based, A9L
T2 sequence (P11229 whole entry): T1 sequence (P08482 whole entry) with V5A, S254T, S309P, K320R, G337A, V413I

Mus musculus [5] = test: Intraperitoneal dose of 10 mg/Kg was tested for salivation in mice expressed as score.; format: functional; procedure, shortened: as §1
Mus musculus [6] = test: Compound at an intraperitoneal dose of 10 mg/Kg was tested for salivation in mice expressed as score; 2=Marked salivation or tremor; format: functional; procedure, shortened: as §1
Mus musculus [7] = test: Compound at an intraperitoneal dose of 10 mg/Kg was tested for salivation in mice expressed as score; 1=Moderate salivation or tremor; format: functional; procedure, shortened: as §1

Compound | pIC50 [1] | pIC50 [2] | Score (Mus musculus [3]) | pEC50 [4] | Score (Mus musculus [5]) | Score (Mus musculus [6]) | Score (Mus musculus [7])
CCCSc1nsnc1C1CN2CCC1C2 (stereo in doubt; 41) | 9.22 | – | – | – | – | – | –
CCCCCSc1nsnc1OC1CN2CCC1CC2 (stereo in doubt; 18e) | 8.36 | 8.05 | 0.6 | 6.36 | – | – | –
CCCCCSc1nsnc1OC1CN2CCC1CC2 (stereo in doubt; 18g) | 8.85 | 8.57 | 1.2 | 6.87 | – | – | –
CCCSc1nsnc1OC1CN2CCC1C2 (stereo in doubt; 32) | 8.26 | 7.18 | 1.8 | 6.79 | – | – | –
CCSCc1nsnc1OC1CN2CCC1CC2 (configuration not stated) | 7.18 | 7.10 | – | – | 0 | – | –
CCCSc1nsnc1OC1CN2CCCC1C2 (stereo in doubt; 28) | 9.42 | 9.26 | – | 9.00 | – | 2 | –
CCCCCCOc1nsnc1C1=CCCN(C)C1 [XANOMELINE] | – | – | – | – | 0 | – | –
CSCCc1nsnc1OC1CN2CCC1CC2 (configuration not stated) | 7.23 | 7.18 | – | – | 0 | – | –
CCCCCSc1nsnc1OC1CN2CCC1CC2 (stereo in doubt; 18f) | 8.19 | 8.43 | – | – | 0 | – | –
CCOc1nsnc1OC1CN2CCC1CC2 (configuration not stated) | 7.70 | 7.18 | – | – | 0 | – | –
CSc1nsnc1OC1CN2CCC1CC2 (configuration not stated) | 7.76 | 7.37 | 0.4 | – | – | – | –
CCCSc1nsnc1OC1CN2CCC1CC2 (configuration not stated) | 8.54 | 7.68 | 0.8 | 6.37 | – | – | –
COc1nsnc1OC1CN2CCC1CC2 (configuration not stated) | 6.70 | 6.81 | – | – | 0 | – | –
CCCSc1nsnc1O[C@@H]1CC2CCN(C2)C1 (stereo in doubt; 33) | 7.82 | 7.70 | – | – | 0 | – | –
CCCCOc1nsnc1OCC[N+](C)(C)C | 7.44 | 7.39 | – | – | 0 | – | –
Clc1nsnc1OC1CN2CCC1CC2 (configuration not stated) | 7.01 | 7.20 | – | – | 0 | – | –
CCCCOc1nsnc1OC1CCN(C)C1 (configuration not stated) | 7.38 | 7.36 | – | – | 0 | – | –
CCCCOc1nccnc1OC1CN2CCC1CC2 (configuration not stated) | 7.42 | 7.65 | – | – | 0 | – | –

Compound | pIC50 [1] | pIC50 [2] | Score (Mus musculus [3]) | pEC50 [4] | Score (Mus musculus [5]) | Score (Mus musculus [6]) | Score (Mus musculus [7])
CCCSc1nsnc1C1CN2CCC1C2 (stereo in doubt; 40) | 8.24 | – | – | – | – | – | –
CCCCOc1nsnc1OC1CNC1 | 6.98 | – | – | 5.21 | 0 | – | –
CCCCOc1nsnc1OCCN(C)C | 7.17 | 7.16 | – | – | 0 | – | –
CCCCOc1nsnc1OC1CCNC1 (configuration not stated) | 6.80 | 6.44 | – | 5.31 | 0 | – | –
CCCCOc1nsnc1OC1CN2CCC1CC2 (configuration not stated) | 7.97 | 7.37 | 0.4 | 6.99 | – | – | –
CCCCCCOc1nsnc1OC1CN2CCC1CC2 (configuration not stated) | 7.93 | 7.38 | 0.2 | 6.59 | – | – | –
CCCSc1nsnc1OC1CN2CCCC1C2 (stereo in doubt; 34) | 6.75 | 7.48 | – | – | 0 | – | –
CCCCCCSc1nsnc1OC1CN2CCC1CC2 (configuration not stated) | 8.12 | 7.55 | – | 6.65 | – | – | 1
CCCCOc1nonc1OC1CN2CCC1CC2 (configuration not stated) | 6.60 | 7.04 | – | – | 0 | – | –
CCCSc1nsnc1OC12CCCN(CC1)C2 (configuration not stated) | 8.28 | 8.17 | – | – | 0 | – | –
c1nsnc1OC1CN2CCC1CC2 (configuration not stated) | 6.27 | 6.08 | – | – | 0 | – | –
CCCCCOc1nsnc1OC1CN2CCC1CC2 (configuration not stated) | 7.90 | 7.32 | – | 6.78 | 0 | – | –
CCCSc1nsnc1OC1CN2CCC1C2 (stereo in doubt; 26) | 9.12 | 8.36 | – | 8.72 | – | 2 | –
CCCOc1nsnc1OC1CN2CCC1CC2 (configuration not stated) | 7.90 | 7.35 | – | – | 0 | – | –
CC(=O)OC1CN2CCC1CC2 (configuration not stated) [ACECLIDINE] | – | – | – | – | – | 2 | –
CCSc1nsnc1OC1CN2CCC1CC2 (configuration not stated) | 8.19 | 7.70 | – | – | 0 | – | –
CCCCSc1nsnc1OC1CN2CCC1CC2 (configuration not stated) | 8.60 | 8.30 | – | 7.65 | – | – | 1
CCCSc1nsnc1O[C@@H]1CC2CCN(C2)C1 (stereo in doubt; 27) | 8.55 | 8.15 | 0.2 | – | – | – | –
